Measurements from PubChem BioAssay AID1040 (The Scripps Research Institute Molecular Screening Center, 2008).
Values joined by “and” are separate entries in the source; they are usually repeats but may differ in a detail not shown here. Equal entries are not always repeated. Out of some 200,000 compounds screened, about 2,000 (1%) were called active.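 Rule for the calls: active = inhibition above the campaign mean inhibition of all tested compounds plus 3 SD (cut at about 20% in these data); inactive = the rest.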 Only a selection was taken, and actives are over-represented in it overall.

target: Neuropeptide Y receptor type 1 (Homo sapiens) (UniProt P25929); assay: NPY-Y1 receptor antagonists, primary screen, cell-based (AID 1040); details: HEK293-CNG Y1 cells, membrane potential fluorescence; at 3.6 µM; hits give high values; NPY at EC95, then isoproterenol;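 note: 0% = DMSO wells given NPY plus isoproterenol and 100% = isoproterenol alone without NPY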
Sequence (P25929 whole entry, looked up): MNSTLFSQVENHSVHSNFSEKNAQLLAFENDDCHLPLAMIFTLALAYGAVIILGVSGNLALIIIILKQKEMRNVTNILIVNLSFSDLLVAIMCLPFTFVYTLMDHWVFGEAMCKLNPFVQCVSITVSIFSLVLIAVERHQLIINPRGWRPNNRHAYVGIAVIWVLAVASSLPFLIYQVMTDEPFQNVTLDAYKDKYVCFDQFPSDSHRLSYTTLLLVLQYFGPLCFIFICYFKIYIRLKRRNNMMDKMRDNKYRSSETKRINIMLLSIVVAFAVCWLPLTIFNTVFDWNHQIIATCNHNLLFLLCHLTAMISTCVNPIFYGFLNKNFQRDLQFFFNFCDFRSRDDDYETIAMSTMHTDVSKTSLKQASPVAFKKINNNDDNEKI
Method in brief: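 Assay system: HEK293 Y1/CNG channel cell line; Doses: single compound dose of 3.6 µM, 0.4% DMSO; Timing: dye 3 h, compound 60 min room temperature, stimulation 45 min; Technique: Membrane-potential fluorescent dye readout; Measure: % inhibition of NPY effect.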

inhibition, inactive:
COc1ccccc1NC(=O)CSc1nc2sc(C)c(C)c2c(=O)n1Cc1ccco1 9.58%
CCC[C@@H]1C[C@@]1(CCC)[C@@H](NC(=O)c1ccccc1)c1ccc(C(=O)OC)cc1 6.57%
COc1cc(OC)c(C(=O)Nc2ccccc2-c2ccccc2)cc1OC 2.51%
OCCCN1c2ccccc2Nc2nnc(-c3ccccc3)cc21 -7.91%
COCCn1c(-c2ccc(OC)c(OC)c2)nc2ccccc21 1.65%
Cc1nnc(SCC(=O)N2c3ccccc3C(C)(c3ccc(Cl)cc3)CC2(C)C)s1 (stereo not given) 16.7%
OCCC1CN(Cc2cccc(OC3CCCC3)c2)CCN1Cc1ccsc1 (stereo not given) 7.81%
COC(=O)c1ccc(CSc2ccccc2C)o1 -3.04%
CC(=O)Nc1nc2ccccc2n1Cc1ccc(C)cc1 6.94%
O=C(Nc1ccncc1)c1cc2ccccc2o1 -5.2%
CC(NC(=S)NC1CCCCC1)C(c1ccccc1)N1CCOCC1 (stereo not given) 0.27%
CCCOC(=O)c1[nH]c2c(c1C)C(=O)CC(c1cc(OC)c(OC)c(OC)c1)C2 (stereo not given) -8.2%
CSc1ccc(S(=O)(=O)NC2CCCCC2)cc1 -0.27%
COc1ccc(CC(=O)Nc2ccccc2NC(=O)c2ccco2)cc1OC 0.93%
O=S(=O)(NCc1ccccc1)c1ccc(S(=O)(=O)N2CCCC2)cc1 1%
CN1CCN(CCCCOc2ccccc2-c2ccccc2)CC1 12.9%
NS(=O)(=O)c1ccc(CCNC(=O)c2ccc([N+](=O)[O-])cc2[N+](=O)[O-])cc1 0.19%
O=C1NC(=Nc2ccc(Cl)cc2)SC1Cc1cccc(Cl)c1Cl (stereo not given) -1.29%
Cc1cccc(OCCC(=O)Nc2cc(S(=O)(=O)N3CCCCC3)ccc2N2CCOCC2)c1 2.92%
OCCC1CN(Cc2cnc(-c3ccccc3)s2)CCN1CCc1ccccc1 (stereo not given) -0.62%
CC(=O)N1CCN(CC(=O)Nc2ccc(SC(F)F)cc2)CC1 4.16%
CCOc1ccc(CCNC(=O)C2=C(C)C(=O)OC23CCC(C)CC3)cc1OCC (stereo not given) 8.46%
Cc1nc(-c2ccccc2)cn2c1nc1ccccc12 5.56%
Cc1cccc2cc(CN(Cc3cccs3)C(=S)NCc3ccco3)c(=O)[nH]c12 -4.05%
CN(C(=O)COc1ccccc1)c1nnc(-c2ccncc2)s1 7.86%
Cc1ccc(C)c2[nH]c(=O)c(CCNC(=O)c3cccs3)cc12 1.69%
COc1ccc(C(=O)O/N=C(\N)Cc2ccc(Cl)cc2Cl)cc1OC -3.58%
CCCC(=O)Nc1ccc(Cl)c(NC(=O)c2ccc(Br)o2)c1 -1.88%
CCCc1[nH]nc2c1C(c1c(C)nn(-c3ccccc3)c1Cl)C(C#N)=C(N)O2 (stereo not given) -1.69%
Cc1ccc2cc(CN(c3ccc(C)c(C)c3)S(C)(=O)=O)c(=O)[nH]c2c1 -0.43%
CC1(C)C=C2[C@H]3CC[C@@H]4[C@@]5(C)CCC(=O)C(C)(C)[C@@H]5CC[C@@]4(C)[C@]3(C)CC[C@@]2(C(=O)O)CC1 2.69%
Cc1nc([N+](=O)[O-])c(NCCCO)n1Cc1ccccc1 -2.13%
CCCOc1ccc(C(=O)NCCc2ccccc2)cc1 4.6%
CCOC(=O)c1cnn(Cc2ccccc2Cl)c1N -2.37%
Cc1ccc(C(=O)N2CCCC(c3ccccc3)=N2)cc1 0.71%
CCOc1cccc(OCCCOc2cccc3cccnc23)c1 1.99%
O=c1oc2c(CN3CCCCC3)c(O)ccc2c2c1CCCCC2 6.84%
Cc1ccc(CSc2nc3[nH]ncc3c(=O)[nH]2)cc1 7.17%
O=C(c1cccc(S(=O)(=O)Nc2ccccc2Cl)c1)N1CCN(C(=O)c2ccco2)CC1 -2.11%
Cc1cc(C)nc(NS(=O)(=O)c2ccc(N/C=C\C(=O)c3cccs3)cc2)n1 1.24%
CN1CCN(C(=O)/C(=C\c2cccs2)NC(=O)c2cccs2)CC1 -0.85%
COC(=O)C1=C(C)N(c2ccc(C)cc2)/C(=C/c2ccc(O)cc2)C1=O 2.2%
CC(=O)Nc1ccc(NC(=O)C(C)OC(=O)c2ccccc2C(=O)c2ccc(Cl)c([N+](=O)[O-])c2)cc1 (stereo not given) 0.15%
O=C(CN1C2=NCCN2c2ccccc21)c1cccs1 3.06%
O=C(O)c1ccc(/C=N/NC(=O)c2ccc(Br)cc2)cc1 2.79%
Cc1nc(Cl)c2oc3ccccc3c2n1 3.46%
CCC1(C)Cc2c(sc3nc(SC)nc(N)c23)CO1 (stereo not given) -1.88%
COc1ccc2nc(Nc3nc4ccc(NC(C)=O)cc4s3)sc2c1 -4.47%
CCCc1ccc(OCC(=O)NNC(=S)NC(=O)c2ccco2)cc1 10.6%
COc1cc(OC)cc(-c2nnc(SCC(=O)Nc3ccc(C(=O)O)cc3)s2)c1 -5.61%
COc1ccccc1NC(=O)CCCc1c[nH]c2ccccc12 11.1%
Cc1ccc(-n2nc3ccc(NC(=O)/C=C/c4ccco4)cc3n2)cc1C 6.59%
CC1CCN(S(=O)(=O)c2ccc3ncn(CC(=O)N(C)C4CCCCC4)c(=O)c3c2)CC1 4.79%
Cc1c(Cl)c([N+](=O)[O-])nn1CCCC(=O)NC(C)c1ccccc1 (stereo not given) 1.69%
O=C(Cc1cccs1)Nc1cccc(-c2nc3ccccc3[nH]2)c1 3.86%
COCCCNC(=S)N1CCCC(c2nc3cc(C)c(C)cc3[nH]2)C1 (stereo not given) -0.11%
CC(=O)N(CC1CCCO1)C1(C(=O)NC2CCCC2)CCCCC1 (stereo not given) 1.44%
O=[N+]([O-])c1ccc(N2CCN(S(=O)(=O)c3ccccc3)CC2)cc1N1CCc2ccccc2C1 4.34%
Fc1ccccc1Cn1cnc(NC(=S)NCCc2ccccc2)n1 0.55%
O=C(/C=C/c1ccc(OCc2c(F)cccc2Cl)cc1)N1CCOCC1 5.45%
O=C(Nc1nc2ccc([N+](=O)[O-])cc2s1)c1ccc(S(=O)(=O)N2CCCc3ccccc32)cc1 -0.71%
CCOc1cccc(SCc2noc(C(=O)NC(C)C)c2C(=O)O)c1 11%
CC(C[N+](C)(C)C)OC(N)=O (stereo not given) -2.3%
CCOC(=O)/C(=N\Nc1ccccc1Cl)N(C)C1CCS(=O)(=O)C1 (stereo not given) -1.74%
O=S(=O)(Nc1ccc2cn[nH]c2c1)c1ccccc1 -1.06%
O=C(CSc1cccc[n+]1[O-])c1ccc(Cl)cc1 0.77%
CO/N=C/c1cn(-c2ccc(Cl)cc2)nn1 -3.05%
Cc1nc2cc(NC(=O)NC3CC3)ccc2n1C -0.07%
CCOc1ccc(C(CCc2ccccc2)NC(=O)c2ccc(OC)c(OC)c2)cc1OCC (stereo not given) -0.85%
Cc1cccc(C)c1OCC(=O)NC(Cc1c[nH]c2ccccc12)C(=O)O (stereo not given) 6.9%
OCCNCc1cccc(OCc2ccccc2Cl)c1 11.2%
CC(=O)c1ccc(N2CCN(S(=O)(=O)c3c(C)[nH]c(=O)[nH]c3=O)CC2)cc1 -3.11%
COc1ccc2[nH]c3c(=O)n(Cc4ccco4)cnc3c2c1 1.7%

inhibition, active:
COc1ccc(OC)c(NC(=O)CSc2nc(N)c(-c3ccccc3)c(=O)[nH]2)c1 30.3%
CCCCn1nc(C(=O)N2CCc3ccccc32)c2ccccc2c1=O 28.5%
CCC/C=C(\CCC)C(NC(=O)Cc1ccccc1)c1ccc(C(=O)OC)cc1 (stereo not given) 26.8%
Cc1ccc(C(=O)C[n+]2cc(-c3ccccc3)n3c2CCCCC3)cc1 30.8% and 55.8%
O=C(c1ccccc1)c1ccc(OCC(O)CN2CCCC2)cc1 (stereo not given) 20.8%
Cc1cc(Oc2ccc(Cl)cc2)nc(SCC(=O)c2ccccc2)n1 44.4%
COc1cc(NC(=O)c2cc([N+](=O)[O-])ccc2Br)ccc1NC(=O)c1ccco1 30.1%
N=c1c2c(-c3ccccc3)c(-c3ccccc3)n(Cc3ccccc3)c2ncn1CCCO 73.2%
O=C(Nc1ccccc1Cl)/C(Cl)=C(\Cl)S(=O)c1ccccc1 (stereo not given) 27.5%
COc1ccc(-c2oc3ncn(Cc4ccco4)c(=N)c3c2-c2ccc(OC)cc2)cc1 31.4%
CC(Nc1nc(N2CCCC2)nc2ccccc12)c1ccccc1 (stereo not given) 32.6%
Oc1ccc(-c2[nH]ncc2-c2nc3ccccc3s2)c(O)c1 62.6%
Cc1nc(-c2ccccc2)sc1C(=O)/C=C/c1ccccc1 21.8%
Cc1ccc(SCCC(=O)OCC(=O)Nc2ncc(Cl)cc2Cl)cc1 20.4%
CCN1CCN(CCNC(=O)c2ccc(/C=C3/Sc4ccccc4N(Cc4cccc(C)c4)C3=O)cc2)CC1 23.1%
Cc1cccc(NC(=S)NCCN(C2CCCCC2)C2CCCC2)c1 21.2%
CCOC(=O)CSc1nc2c(sc(=S)n2CCc2ccccc2)c(=O)n1Cc1ccco1 34.8%
